# In the array DNA melting data of Ke et al. (doi:10.1101/2024.01.08.574731):
# Columns and labels:
# [1] = melting temperature; fluorescence melt of hairpins on a sequencing array, two-state fit, raised by 9.35 °C to match UV melts; conditions: sodium 0.088 M
# Procedure, shortened: (§1)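 To match UV melts, fitted temperatures were raised by 9.35 °C. These fits were bootstrapped two-state models that gave melting temperature and folding enthalpy, combined by inverse variance over four replicates. The input was normalised Cy3 fluorescence of library hairpins with annealed Cy3 and quencher oligos on a sequenced MiSeq flow cell, imaged in 50 mM Na-HEPES pH 8.0, 25 mM NaCl in 2.5 °C steps up to 60 °C.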
# [2] = folding enthalpy; higher = less favourable; fluorescence melt of hairpins on a sequencing array, two-state fit; conditions: sodium 0.088 M
# Procedure, shortened: as §1
Sequence,Tm [1],folding enthalpy [2]
GGGTGCGGAAACGTACCC ((((.((....)).)))),61.2 °C,-41.5 kcal/mol
GAAACCCCGAAAGGGTTC (((..(((....)))))),35.7 °C,-14 kcal/mol
GATCCTTGGAAGGATC ((((((....)))))),52.2 °C,-32.1 kcal/mol
GTGTGCCGAAAGGCCCAC (((.(((....))).))),53.1 °C,-25.3 kcal/mol
GATCCTGCACAGGATC ((((((....)))))),58.9 °C,-47.2 kcal/mol
GCGAGGACGAAAGTCCGC (((..(((....)))))),56.2 °C,-8.47 kcal/mol
GGTCAACGAAAGTTAACC (((.(((....))).))),39.3 °C,-25 kcal/mol
GATCCGCAGCCGGATC ((((((....)))))),55.9 °C,-40.7 kcal/mol
GATCAGTGGACTGATC ((((((....)))))),51.8 °C,-37 kcal/mol
GGTTGCCGAAAGGCACC (((.(((....)))))),59 °C,-14.5 kcal/mol
GGTCACCGAAAGGTTACC (((.(((....))).))),50.1 °C,-27.2 kcal/mol
GCATCTGGAAACAGATGC (((((((....))))))),67.3 °C,-47.9 kcal/mol
GCTTTGGGAAACCAGAGC (((.(((....))).))),48 °C,-27 kcal/mol
GCCCACGCGAAAGCGGGC (((..(((....)))))),61.8 °C,-11.9 kcal/mol
GTCAGTGGAAACGTTGAC ((((..(....)..)))),34.9 °C,-21.1 kcal/mol
GCCCTTCGAAAGAAAGGC (((.(((....))).))),45.1 °C,-28.5 kcal/mol
GTGCTCGGAAACGAGTGC (..((((....))))..),50.4 °C,-24.2 kcal/mol
GCGACACGAAAGTGCCGC (((.(((....))).))),64.3 °C,-38.8 kcal/mol
GGTTTCGAAAGAAGGACC ((((((....)))..))),29.1 °C,-15.5 kcal/mol
GGTGTCGAAAGACAGACC ((((((....)))..))),44 °C,-15.1 kcal/mol
GTTTCGGAAACGAAAC ((((((....)))))),56.9 °C,-35.9 kcal/mol
GTAAGCGAAAGCTTATAC ((((((....)))..))),39.1 °C,-12.2 kcal/mol
GAGGCCGAAAGGCACCTC ((((((....)))..))),40 °C,-8.77 kcal/mol

Sequence,Tm [1],folding enthalpy [2]
GCCCCAGGAAACCGAGGC (((.(.(....).).))),32.6 °C,-16.3 kcal/mol
GATCAACGTGTTGATC ((((((....)))))),57.4 °C,-60.2 kcal/mol
GATCATTGATATGATC ((((((....)))))),45.5 °C,-28 kcal/mol
GTTATCGAAAGATACAAC ((((((....)))..))),23.5 °C,-9.31 kcal/mol
GGGATCGAAAGATTGCCC ((((((....)))..))),32.6 °C,-14.6 kcal/mol
GGGACCGAAAGGTAACCC ((((((....)))..))),46.1 °C,-18.9 kcal/mol
GGAATGCGAAAGCACTCC (((.(((....))).))),48.3 °C,-23.6 kcal/mol
GGGAAGGGAAACCTCCCC (((.(((....))).))),45.2 °C,-21.6 kcal/mol
GTGGTGAAAACCAC (((((....))))),58 °C,-27.3 kcal/mol
GTCTCCGAAAGGAGGAC ((((((....))).))),50.8 °C,-16.4 kcal/mol
GCTACAGGAAACTGTAGC (((((((....))))))),63.7 °C,-47.9 kcal/mol
GAAACAGAAATGTTTC ((((((....)))))),45.9 °C,-28.5 kcal/mol
GCAAACCGAAAGGTCTGC (((.(((....))).))),49.8 °C,-29.8 kcal/mol
GATCCATCGATGGATC ((((((....)))))),55.2 °C,-47.8 kcal/mol
GATCCAGGAAACTGGATC (((((((....))))))),60.9 °C,-38.1 kcal/mol
GATCACGGAAACATGATC (((((.(....).))))),35.4 °C,-26 kcal/mol
GTCTTCGCGAAAGCGGAC (((..(((....)))))),30.4 °C,-10.6 kcal/mol
GCTGGTGGAAACACTAGC (((.(((....))).))),51.3 °C,-40.8 kcal/mol
GTGAGTGGAAACACTTGC (..((((....))))..),36.4 °C,-23.9 kcal/mol
GCGTTACACGC ((((...)))),58.1 °C,-19.8 kcal/mol
GATCTTGAGAAAGATC ((((((....)))))),45.9 °C,-32.1 kcal/mol
CTAGGGAAACCTAG (((((....))))),39.4 °C,-17.2 kcal/mol
GTTTGTGGAAACGTAAAC ((((..(....)..)))),29.1 °C,-13.6 kcal/mol

Sequence,Tm [1],folding enthalpy [2]
GCGTCTTCGAAAGAACGC (((..(((....)))))),46.6 °C,-26 kcal/mol
GATCCTGACCAGGATC ((((((....)))))),56.5 °C,-45.1 kcal/mol
GCCAGGCGAAAGCATAGC ((.(.((....)).).)),37.8 °C,-11.1 kcal/mol
GATCACCTAGGTGATC ((((((....)))))),59.7 °C,-41.5 kcal/mol
GGCGTAGGAAACTACGTC (.(((((....))))).),52.4 °C,-34.7 kcal/mol
GCATGCGAAAGCAGTGC ((((((....))).))),54.6 °C,-27 kcal/mol
GACAGCCGAAAGGCGGTC (((.(((....))).))),67 °C,-20.1 kcal/mol
GATCGTTCGACGATC ((((((...)))))),55.7 °C,-38.2 kcal/mol
TTGCGGAAACGCAA (((((....))))),57.6 °C,-18.1 kcal/mol
GGTGTAGGAAACTATACC (((.(((....))).))),42.4 °C,-32 kcal/mol
GCGGGGGGAAACTCCCGC (((((.(....).))))),68.4 °C,-33.8 kcal/mol
GGCTATCGAAAGATGGCC (((.(((....))).))),59.8 °C,-52.3 kcal/mol
GCGTGGCGACGC ((((....)))),65.1 °C,-16.4 kcal/mol
CGATCGGAAACGAGGTCG ((((((....)))..))),31 °C,-13.5 kcal/mol
GGCCGAGGAAACCCGGCC (((((.(....).))))),65.5 °C,-36.9 kcal/mol
GATCGTGTGACGATC ((((((...)))))),54.7 °C,-40.1 kcal/mol
GAGTTCGGAAACGGACTC ((((.((....)).)))),52 °C,-43.1 kcal/mol
GGCGGCGAAAGCCCTGCC ((((((....)))..))),53.6 °C,-20.1 kcal/mol
GATACGGAAACGTATC ((((((....)))))),54 °C,-43.6 kcal/mol
GGAACCGAAAGGTGTTCC ((((((....)))..))),40.5 °C,-17.6 kcal/mol
GAGTGGCGAAAGCCTCTC (((.(((....))).))),53.6 °C,-24.2 kcal/mol
GATCTAATTCTAGATC ((((((....)))))),37 °C,-29.9 kcal/mol
GAGTCGGGAAACCGATTC ((.((((....)))).)),47.7 °C,-25 kcal/mol

Sequence,Tm [1],folding enthalpy [2]
GTTGGCGAAAGCCCAAC ((((((....))).))),50.7 °C,-16.3 kcal/mol
GATCCGCATCCGGATC ((((((....)))))),56.6 °C,-38 kcal/mol
GTCCGCGAAAGCGTTGAC ((((((....)))..))),36.8 °C,-14.4 kcal/mol
GCAGTCGAAAGACCTGC ((((((....))).))),51.2 °C,-29.9 kcal/mol
GTGCTTGCGAAAGCACAC (((..(((....)))))),61.4 °C,-13.1 kcal/mol
GCCAGTGGAAACGTTGGC ((((..(....)..)))),48.2 °C,-24.4 kcal/mol
GAAAGCCCGAAAGGGTTC (((..(((....)))))),27.9 °C,-10.6 kcal/mol
GGCATGCGAAAGCAAGCC (((.(((....))).))),65.4 °C,-27.8 kcal/mol
GCGACGCATCGC ((((....)))),49.8 °C,-16 kcal/mol
GATCGTAAGACGATC ((((((...)))))),54.2 °C,-42.3 kcal/mol
GTATCTGAAAAGATAC ((((((....)))))),49.2 °C,-33.2 kcal/mol
GTGACATCGAAAGATCAC (((..(((....)))))),33 °C,-16.2 kcal/mol
GGGGTACCGAAAGGTCCC (((..(((....)))))),56.7 °C,-27.5 kcal/mol
GCAATCGGAAACGATCAC (..((((....))))..),25.1 °C,-12 kcal/mol
GCCCATGCGAAAGCAGGC (((..(((....)))))),50.8 °C,-13.8 kcal/mol
GTGTTCGAAAGAAACCAC ((((((....)))..))),27.4 °C,-10.4 kcal/mol
GATCTGTAAGCAGATC ((((((....)))))),51.4 °C,-49.9 kcal/mol
GAGGGTGGAAACACCCTC (((((((....))))))),68.7 °C,-35 kcal/mol
GTGAAGCGAAAGCTACAC (((.(((....))).))),55.7 °C,-30.1 kcal/mol
GACGACGAAAGTCCCGTC ((((((....)))..))),34.3 °C,-16.6 kcal/mol
GTTTCTGGAAACAGGAAC (((.(((....))).))),43.6 °C,-30.4 kcal/mol
GTCATAGGAAACTGTGAC ((((.((....)).)))),46.4 °C,-32.1 kcal/mol
GCTGAGGGAAACCTCGGC ((.((((....)))).)),56.8 °C,-39.9 kcal/mol
